Data reported in article PMC7950731 (Cell reports, 2019).

Experiments:
Assay in all cases: TR-FRET of indisulam-induced ternary complex
Assay type in all cases: binding
[1] = target: RBM39 (Homo sapiens, UniProt Q14498+Q66K64)
Procedure, shortened: (§1)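 Purified His-DCAF15–DDB1–DDA1 (SF9 co-expression) and RBM39 aa 250–330-3xFLAG (E. coli, His tag TEV-cleaved), each 0.1 μM final, with 1 nM Eu-anti-6xHis donor and 5 ng/μL anti-FLAG-XL665 acceptor. Test compound titrated, 5 min at room temperature. Excitation 360 nm; 665/620 nm ratio. Run in triplicate; EC50 from four-parameter fit.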

[2] = target: DCAF15 (Homo sapiens, UniProt Q14498+Q66K64)
Procedure, shortened: as §1

[3] = target: RBM23 (Homo sapiens, UniProt Q66K64+Q86U06)

- EC50 [1]: 2.27 µM
- EC50 [2]: 2.27 µM
- EC50 [3]: 2.58 µM
Structure (SMILES): NS(=O)(=O)c1ccc(S(=O)(=O)Nc2cccc3c(Cl)c[nH]c23)cc1 [indisulam]
